Reference: ChEMBL document CHEMBL2321753, “Synthesis and biological evaluation of radioiodinated quinacrine-based derivatives for SPECT imaging of Aβ plaques” (Eur J Med Chem, 2013)
pKi: −log10 of the molar value. Values belong to the compound of their own block, whether it stands above or below them.

Legend:
[1] = target: Amyloid-beta precursor protein (Homo sapiens, UniProt P05067); assay: Displacement of [125I]IMPY from amyloid beta (1 to 42) (unknown origin) after 3 hrs by gamma counting
Outline: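 Filtered through GF/B filters and bound radioactivity gamma-counted. IC50 from displacement curves of three independent experiments; Ki calculated with the Cheng–Prusoff equation.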

Heart [2] = assay: Biodistribution in ddY mouse heart at 0.1 to 0.4 uCi, iv after 60 mins by gamma counting; format: ADME, organism-based; settings: in vivo, 1 h
Outline: (§1)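 [125I]ligand (0.1–0.4 µCi) in 100 µL PBS (pH 7.4) containing 30 µL DMSO, injected into the tail vein of ddY mice (5 weeks, 22–25 g). Mice sacrificed at 2, 10, 30 and 60 min. Organs removed, weighed and gamma-counted. Values are % injected dose per gram, except stomach as % dose per organ. Mean (SD) of 3–6 mice per time point.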

Pancreas [3] = assay: Biodistribution in ddY mouse pancreas at 0.1 to 0.4 uCi, iv after 60 mins by gamma counting; format: ADME, organism-based; settings: in vivo, 1 h; outline: as §1
Stomach [4] = assay: Biodistribution in ddY mouse stomach assessed per organ at 0.1 to 0.4 uCi, iv after 60 mins by gamma counting; format: ADME, organism-based; settings: in vivo, 1 h; outline: as §1
Lung [5] = assay: Biodistribution in ddY mouse lung at 0.1 to 0.4 uCi, iv after 60 mins by gamma counting; format: ADME, organism-based; settings: in vivo, 1 h; outline: as §1
Spleen [6] = assay: Biodistribution in ddY mouse spleen at 0.1 to 0.4 uCi, iv after 60 mins by gamma counting; format: ADME, organism-based; settings: in vivo, 1 h; outline: as §1
Intestine [7] = assay: Biodistribution in ddY mouse intestine at 0.1 to 0.4 uCi, iv after 60 mins by gamma counting; format: ADME, organism-based; settings: in vivo, 1 h; outline: as §1
Kidney [8] = assay: Biodistribution in ddY mouse kidney at 0.1 to 0.4 uCi, iv after 60 mins by gamma counting; format: ADME, organism-based; settings: in vivo, 1 h; outline: as §1
Liver [9] = assay: Biodistribution in ddY mouse liver at 0.1 to 0.4 uCi, iv after 60 mins by gamma counting; format: ADME, organism-based; settings: in vivo, 1 h; outline: as §1
Brain [10] = assay: Biodistribution in ddY mouse brain at 0.1 to 0.4 uCi, iv after 60 mins by gamma counting; format: ADME, organism-based; settings: in vivo, 1 h; outline: as §1
Blood [11] = assay: Biodistribution in ddY mouse blood at 0.1 to 0.4 uCi, iv after 60 mins by gamma counting; format: ADME, organism-based; settings: in vivo, 1 h; outline: as §1
Heart [12] = assay: Biodistribution in ddY mouse heart at 0.1 to 0.4 uCi, iv after 30 mins by gamma counting; format: ADME, organism-based; settings: in vivo, 0.5 h; outline: as §1
Pancreas [13] = assay: Biodistribution in ddY mouse pancreas at 0.1 to 0.4 uCi, iv after 30 mins by gamma counting; format: ADME, organism-based; settings: in vivo, 0.5 h; outline: as §1
Stomach [14] = assay: Biodistribution in ddY mouse stomach assessed per organ at 0.1 to 0.4 uCi, iv after 30 mins by gamma counting; format: ADME, organism-based; settings: in vivo, 0.5 h; outline: as §1
Lung [15] = assay: Biodistribution in ddY mouse lung at 0.1 to 0.4 uCi, iv after 30 mins by gamma counting; format: ADME, organism-based; settings: in vivo, 0.5 h; outline: as §1
Spleen [16] = assay: Biodistribution in ddY mouse spleen at 0.1 to 0.4 uCi, iv after 30 mins by gamma counting; format: ADME, organism-based; settings: in vivo, 0.5 h; outline: as §1
Intestine [17] = assay: Biodistribution in ddY mouse intestine at 0.1 to 0.4 uCi, iv after 30 mins by gamma counting; format: ADME, organism-based; settings: in vivo, 0.5 h; outline: as §1
Kidney [18] = assay: Biodistribution in ddY mouse kidney at 0.1 to 0.4 uCi, iv after 30 mins by gamma counting; format: ADME, organism-based; settings: in vivo, 0.5 h; outline: as §1
Liver [19] = assay: Biodistribution in ddY mouse liver at 0.1 to 0.4 uCi, iv after 30 mins by gamma counting; format: ADME, organism-based; settings: in vivo, 0.5 h; outline: as §1
Brain [20] = assay: Biodistribution in ddY mouse brain at 0.1 to 0.4 uCi, iv after 30 mins by gamma counting; format: ADME, organism-based; settings: in vivo, 0.5 h; outline: as §1
Blood [21] = assay: Biodistribution in ddY mouse blood at 0.1 to 0.4 uCi, iv after 30 mins by gamma counting; format: ADME, organism-based; settings: in vivo, 0.5 h; outline: as §1
Heart [22] = assay: Biodistribution in ddY mouse heart at 0.1 to 0.4 uCi, iv after 10 mins by gamma counting; format: ADME, organism-based; settings: in vivo; outline: as §1
Pancreas [23] = assay: Biodistribution in ddY mouse pancreas at 0.1 to 0.4 uCi, iv after 10 mins by gamma counting; format: ADME, organism-based; settings: in vivo; outline: as §1
Stomach [24] = assay: Biodistribution in ddY mouse stomach assessed per organ at 0.1 to 0.4 uCi, iv after 10 mins by gamma counting; format: ADME, organism-based; settings: in vivo; outline: as §1
Lung [25] = assay: Biodistribution in ddY mouse lung at 0.1 to 0.4 uCi, iv after 10 mins by gamma counting; format: ADME, organism-based; settings: in vivo; outline: as §1
Spleen [26] = assay: Biodistribution in ddY mouse spleen at 0.1 to 0.4 uCi, iv after 10 mins by gamma counting; format: ADME, organism-based; settings: in vivo; outline: as §1
Intestine [27] = assay: Biodistribution in ddY mouse intestine at 0.1 to 0.4 uCi, iv after 10 mins by gamma counting; format: ADME, organism-based; settings: in vivo; outline: as §1
Liver [28] = assay: Biodistribution in ddY mouse liver at 0.1 to 0.4 uCi, iv after 10 mins by gamma counting; format: ADME, organism-based; settings: in vivo; outline: as §1
Kidney [29] = assay: Biodistribution in ddY mouse kidney at 0.1 to 0.4 uCi, iv after 10 mins by gamma counting; format: ADME, organism-based; settings: in vivo; outline: as §1
Brain [30] = assay: Biodistribution in ddY mouse brain at 0.1 to 0.4 uCi, iv after 10 mins by gamma counting; format: ADME, organism-based; settings: in vivo; outline: as §1
Blood [31] = assay: Biodistribution in ddY mouse blood at 0.1 to 0.4 uCi, iv after 10 mins by gamma counting; format: ADME, organism-based; settings: in vivo; outline: as §1
Pancreas [32] = assay: Biodistribution in ddY mouse pancreas at 0.1 to 0.4 uCi, iv after 2 mins by gamma counting; format: ADME, organism-based; settings: in vivo; outline: as §1
Heart [33] = assay: Biodistribution in ddY mouse heart at 0.1 to 0.4 uCi, iv after 2 mins by gamma counting; format: ADME, organism-based; settings: in vivo; outline: as §1
Stomach [34] = assay: Biodistribution in ddY mouse stomach assessed per organ at 0.1 to 0.4 uCi, iv after 2 mins by gamma counting; format: ADME, organism-based; settings: in vivo; outline: as §1
Lung [35] = assay: Biodistribution in ddY mouse lung at 0.1 to 0.4 uCi, iv after 2 mins by gamma counting; format: ADME, organism-based; settings: in vivo; outline: as §1
Intestine [36] = assay: Biodistribution in ddY mouse intestine at 0.1 to 0.4 uCi, iv after 2 mins by gamma counting; format: ADME, organism-based; settings: in vivo; outline: as §1
Spleen [37] = assay: Biodistribution in ddY mouse spleen at 0.1 to 0.4 uCi, iv after 2 mins by gamma counting; format: ADME, organism-based; settings: in vivo; outline: as §1
Kidney [38] = assay: Biodistribution in ddY mouse kidney at 0.1 to 0.4 uCi, iv after 2 mins by gamma counting; format: ADME, organism-based; settings: in vivo; outline: as §1
Liver [39] = assay: Biodistribution in ddY mouse liver at 0.1 to 0.4 uCi, iv after 2 mins by gamma counting; format: ADME, organism-based; settings: in vivo; outline: as §1
Blood [40] = assay: Biodistribution in ddY mouse blood at 0.1 to 0.4 uCi, iv after 2 mins by gamma counting; format: ADME, organism-based; settings: in vivo; outline: as §1
Brain [41] = assay: Biodistribution in ddY mouse brain at 0.1 to 0.4 uCi, iv after 2 mins by gamma counting; format: ADME, organism-based; settings: in vivo; outline: as §1
[42] = n-octanol-sodium phosphate buffer partition co-efficient, log D of the compound at pH 7.4 by shake flask method; format: physicochemical
Outline: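 Shake-flask partition between n-octanol and sodium phosphate buffer, pH 7.4, shaken 10 min at room temperature, then centrifuged. Weighed 0.5 mL samples of each layer counted. log D from the ratio of cpm per gram of octanol to cpm per gram of buffer; n = 3.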

Chain of Amyloid-beta precursor protein (P05067 whole entry): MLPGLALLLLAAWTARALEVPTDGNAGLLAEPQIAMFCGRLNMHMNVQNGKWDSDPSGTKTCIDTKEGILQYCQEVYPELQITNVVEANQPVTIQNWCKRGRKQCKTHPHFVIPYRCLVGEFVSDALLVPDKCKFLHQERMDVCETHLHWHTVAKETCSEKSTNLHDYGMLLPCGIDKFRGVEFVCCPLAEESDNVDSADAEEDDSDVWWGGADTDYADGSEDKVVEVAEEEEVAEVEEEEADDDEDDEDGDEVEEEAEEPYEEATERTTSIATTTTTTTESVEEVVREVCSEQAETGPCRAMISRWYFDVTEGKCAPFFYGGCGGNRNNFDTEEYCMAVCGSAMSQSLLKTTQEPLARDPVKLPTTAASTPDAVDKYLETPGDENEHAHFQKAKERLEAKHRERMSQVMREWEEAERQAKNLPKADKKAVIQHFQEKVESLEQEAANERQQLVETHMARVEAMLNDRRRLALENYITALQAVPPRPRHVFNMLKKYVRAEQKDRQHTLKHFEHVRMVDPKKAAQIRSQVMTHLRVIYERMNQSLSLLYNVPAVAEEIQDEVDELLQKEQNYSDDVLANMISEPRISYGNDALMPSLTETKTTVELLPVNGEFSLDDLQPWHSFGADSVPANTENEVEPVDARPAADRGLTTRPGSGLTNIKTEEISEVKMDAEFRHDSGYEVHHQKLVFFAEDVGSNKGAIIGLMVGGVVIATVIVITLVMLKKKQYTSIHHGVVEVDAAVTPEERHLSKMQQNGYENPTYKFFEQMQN

- pKi [1]: 7.86
SMILES: CNc1c2ccc(I)cc2nc2ccc(OC)cc12

- pKi [1]: 7.08
SMILES: COc1ccc2nc3cc(I)ccc3c(N)c2c1

- Drug uptake (Heart [2]): 2.38 % ID/g
- Drug uptake (Pancreas [3]): 1.14 % ID/g
- Drug uptake (Stomach [4]): 4.33 %ID
- Drug uptake (Lung [5]): 3.87 % ID/g
- Drug uptake (Spleen [6]): 2.43 % ID/g
- Drug uptake (Intestine [7]): 11.2 % ID/g
- Drug uptake (Kidney [8]): 4.81 % ID/g
- Drug uptake (Liver [9]): 10.79 % ID/g
- Drug uptake (Brain [10]): 0.71 % ID/g
- Drug uptake (Blood [11]): 5.17 % ID/g
- Drug uptake (Heart [12]): 4.09 % ID/g
- Drug uptake (Pancreas [13]): 2.29 % ID/g
- Drug uptake (Stomach [14]): 4.2 %ID
- Drug uptake (Lung [15]): 6.67 % ID/g
- Drug uptake (Spleen [16]): 5.4 % ID/g
- Drug uptake (Intestine [17]): 17.49 % ID/g
- Drug uptake (Kidney [18]): 10.72 % ID/g
- Drug uptake (Liver [19]): 18.54 % ID/g
- Drug uptake (Brain [20]): 1.6 % ID/g
- Drug uptake (Blood [21]): 6.52 % ID/g
- Drug uptake (Heart [22]): 3.78 % ID/g
- Drug uptake (Pancreas [23]): 2.47 % ID/g
- Drug uptake (Stomach [24]): 5.1 %ID
- Drug uptake (Lung [25]): 6.66 % ID/g
- Drug uptake (Spleen [26]): 4.07 % ID/g
- Drug uptake (Intestine [27]): 14.19 % ID/g
- Drug uptake (Liver [28]): 20.71 % ID/g
- Drug uptake (Kidney [29]): 8.99 % ID/g
- Drug uptake (Brain [30]): 1.96 % ID/g
- Drug uptake (Blood [31]): 7 % ID/g
- Drug uptake (Pancreas [32]): 4.11 % ID/g
- Drug uptake (Heart [33]): 5.83 % ID/g
- Drug uptake (Stomach [34]): 1.83 %ID
- Drug uptake (Lung [35]): 7.17 % ID/g
- Drug uptake (Intestine [36]): 1.86 % ID/g
- Drug uptake (Spleen [37]): 5.09 % ID/g
- Drug uptake (Kidney [38]): 10.94 % ID/g
- Drug uptake (Liver [39]): 20.78 % ID/g
- Drug uptake (Blood [40]): 8.34 % ID/g
- Drug uptake (Brain [41]): 2.09 % ID/g
- logD [42]: 1.81
SMILES: COc1c2ccc([125I])cc2nc2ccc(N(C)C)cc12

- pKi [1]: 7.52
SMILES: COc1c2ccc(I)cc2nc2ccc(N(C)C)cc12
